# Efflux pump mplx: antifungal efflux pump inhibition, Nile Red retention; S. cerevisiae Candida pump triplex; inhibition, % at 10 µM; hit rate 0.44% among 330,000;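 active = plate passing quality check with inhibition over a set limit, or well fluorescence over plate mean plus 4 SD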;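 note: Nile Red retained in pooled yeast measured as flow cytometry median fluorescence; 0% = buffer negative control and 100% = Enniatin B positive control; higher means more Nile Red kept so more efflux inhibition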
# H9c2 TAG inh: triacylglycerol accumulation inhibition | H9c2 cells, Nile Red lipid (TAG) fluorescence; cells loaded with 200 µM oleic acid | inhibition, % at 12.5 µM | hit rate 0.66% among 230,000;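 active = pattern-corrected inhibition of lipid staining of at least 50% with the nuclear-stain viability signal not falling by more than 50%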;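 note: 0% = DMSO wells and 100% = triacsin C control wells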
# GalR3 antagonist: human GalR3 antagonism; HEK293 GalR3-CNG cAMP membrane potential fluorescence; galR3 body fused to GalR1 C-terminus; inhibition, % at 3 µM; hit rate 0.44% among 360,000;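 active = inhibition above the screen-wide average plus 3 SD, cut at about 13% in these data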;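 note: forskolin and galanin both at EC90 stimulate the cells; cAMP rise reported by CNG channel membrane potential dye signal; 0% = forskolin plus galanin with DMSO and 100% = forskolin alone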
# Target sequence (O60755 1-299 limits assumed): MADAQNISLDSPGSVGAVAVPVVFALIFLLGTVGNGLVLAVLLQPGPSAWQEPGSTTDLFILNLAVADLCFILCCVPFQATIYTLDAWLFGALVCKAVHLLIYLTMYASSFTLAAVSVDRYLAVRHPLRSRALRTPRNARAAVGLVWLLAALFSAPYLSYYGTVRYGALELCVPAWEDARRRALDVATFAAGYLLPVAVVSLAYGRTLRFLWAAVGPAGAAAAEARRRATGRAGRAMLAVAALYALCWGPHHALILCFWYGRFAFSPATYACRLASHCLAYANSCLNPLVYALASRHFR
# MC4R ag barr: agonists of human melanocortin 4 receptor (MC4R) beta-arrestin | P32245 | U2OS MC4R beta-arrestin complementation, luminescence; percent of melanotan II response, DMSO zero | activation, % at 8.9 µM | hit rate 0.98% among 360,000;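 active = activation above a per-plate cutoff, the mean activation of sample wells on that plate plus 3 SD, cut at about 8% in these data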
# Target sequence (P32245 whole entry, looked up): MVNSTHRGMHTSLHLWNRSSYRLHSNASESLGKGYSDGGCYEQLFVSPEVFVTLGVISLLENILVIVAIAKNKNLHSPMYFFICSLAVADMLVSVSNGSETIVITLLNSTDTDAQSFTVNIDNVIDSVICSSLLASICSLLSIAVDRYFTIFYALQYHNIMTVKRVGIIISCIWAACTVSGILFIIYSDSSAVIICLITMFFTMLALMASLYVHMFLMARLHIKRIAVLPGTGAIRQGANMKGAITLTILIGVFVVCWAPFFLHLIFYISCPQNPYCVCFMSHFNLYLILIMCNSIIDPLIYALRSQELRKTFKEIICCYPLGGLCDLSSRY
# MC4R antagonist: human MC4R antagonism in cAMP assay; inhibition, % at 6.5 µM; MC4R-expressing cells, MTII-stimulated cAMP, LANCE TR-FRET; hit rate 0.48% among 360,000; AID 540295;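 active = inhibition above its plate's cutoff, the mean of tested wells on that plate plus 3 SD, cut at about 29% in these data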;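 note: 0% = Melanotan II alone and 100% = Melanotan II plus saturating MCL0020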
#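 Assay system: U2OS cells stably expressing human melanocortin 4 receptor (MC4R) / Dosing: 6.5 µM / Timing: compound 30 min, challenge 1 h, detection 1 h / Measured by: Eu-cAMP/anti-cAMP TR-FRET, emission 671 nm / Replicates: singlicate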
# Calb FLC: affects C. albicans growth with fluconazole; growth inhibition, % (no concentration beside the values); C. albicans CaCi-2 (fluconazole-resistant clinical isolate) + fluconazole, Alamar Blue growth, 48 h; hit rate 0.57% among 300,000;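 active = growth inhibition above about 58% in most replicates, limit read from the data, passing the limit was not always enough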;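 note: all wells also contain fluconazole at 8 µg/ml as a sub-toxic cotreatment; 0% = median of DMSO wells and 100% = median of geldanamycin control wells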
# Cmpd fluor yeast: compound fluorescence in yeast efflux pump counter-screen; fluorescence ratio to DMSO, % at 10 µM; shares compounds with Efflux pump mplx; hit rate 4% among 1,700; AID 588517; S. cerevisiae AD/pABC3, flow cytometry;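 active = fluorescence ratio to DMSO above its plate's cutoff, the plate mean ratio plus 5 SD, cut at about 210% in these data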;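 note: unstained yeast with no Nile Red so the signal is compound autofluorescence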
# CaMdr1 efflux inh: blocks the Candida albicans Mdr1 efflux pump in yeast. S. cerevisiae AD/CaMDR1, Nile Red efflux, flow cytometry. hit rate 1% among 1,700. AID 588518. inhibition, % at 10 µM. shares compounds with Efflux pump mplx; in the data active = inhibition above about 26%;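 note: 0% = DMSO vehicle and 100% = reference inhibitor; higher means more Nile Red retained so more efflux inhibition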
# Cdr2 pump inh: Candida Cdr2 efflux pump inhibition | shares compounds with Efflux pump mplx | S. cerevisiae AD/CaCDR2, Nile Red retention, flow cytometry | hit rate 4% among 1,700 | Nile Red retention ratio vs DMSO, % at 10 µM; in the data active = Nile Red retention ratio vs DMSO above about 190%;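 note: higher ratio means more blocking of Cdr2 efflux of the dye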
# Cdr1 pump inh: Candida Cdr1 efflux pump inhibition; shares compounds with Efflux pump mplx; S. cerevisiae AD/CaCDR1, Nile Red efflux, flow cytometry; inhibition, % at 10 µM; hit rate 1% among 1,700; AID 588522;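 active = inhibition above the screen-wide mean plus twice its standard deviation, cut at about 32% in these data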
# Active calls of the source: *; . = no result shown; + = active, no number. Sampled rows, rich in hits. Any-hit rate of the full collection: about 2.9%.
SMILES,Efflux pump mplx,H9c2 TAG inh,GalR3 antagonist,MC4R ag barr,MC4R antagonist,Calb FLC,Cmpd fluor yeast,CaMdr1 efflux inh,Cdr2 pump inh,Cdr1 pump inh
O=C(Oc1ccccc1/C=C\C(=O)c1cc2ccccc2o1)c1ccccc1,16*,.,1,-1,3,-9,103,0,100,0
CSc1ccc(CN2CCC2(C)C(=O)NC2CCc3ccccc32)cc1 (configuration not stated),.,-1,-5,0,-1,.,.,.,.,.
O=C(NCc1ccc(/C=N\NC(=O)C(=O)Nc2ccccc2Br)o1)C(=O)Nc1ccccc1,0.7*,-6,-10,-1,16,-11,102,0,109,0
COc1ccc2cc(C(C)C(=O)Nc3cccc(S(=O)(=O)N(C)C)c3)ccc2c1 (configuration not stated),3.2*,.,-7,0,14,-10,100,0,94,0
CC1CC(C)CN(CCCNC(=O)c2cn(C)c3ccc(S(=O)(=O)N4CCCC4)cc3c2=O)C1 (configuration not stated),0,2,-1,1,-2,-4,.,.,.,.
CC1(C(=O)NC2CCCC2)CCC(=O)N1CCOc1ccccc1 (configuration not stated),.,.,0,.,.,.,.,.,.,.
CN1CCN(c2nc(N3CCN(CCO)CC3)nc3ccccc23)CC1,0,19,-4,-2,-5,-3,.,.,.,.
CCCCCC[N+](C)(C)CCSSCC[N+](C)(C)CCCCCC,0,-6,-2,0,-6,10,.,.,.,.
COc1ccc(Nc2nc3ccccc3nc2-n2nc(C)cc2C)cc1,0,0,-1,-3,13,5,.,.,.,.
COc1ccc(S(=O)(=O)N2CCOCC2)cc1NC(=O)COC(=O)CC1CC2CCC1C2 (configuration not stated),0.8*,-5,-2,-1,5,.,105,0,91,0
O=C(c1cc2c(s1)CCCC2)N1CCN(S(=O)(=O)c2ccccc2C(F)(F)F)CC1,6.7*,.,3,0,7,-1,108,0,106,0
CN(C)c1cc(Nc2ccc(O)cc2)c([N+](=O)[O-])c2nonc12,0,-19,5,-2,7,-6,.,.,.,.
C[C@H](CO)N1C[C@H](C)[C@@H](CN(C)S(=O)(=O)c2cccs2)Oc2ccc(NC(=O)Nc3ccc4c(c3)OCO4)cc2C1=O,0,2,-6,-2,1,.,.,.,.,.
O=C(Cc1ccc(F)cc1)OCC(=O)N1CCN(S(=O)(=O)c2ccc(Cl)cc2)CC1,0.5*,16,0,0,6,21,105,0,95,0
Cc1ccc(N2CC(C(=O)OCC(=O)NNC(=O)c3ccccc3)CC2=O)cc1 (configuration not stated),0,-2,-1,0,4,3,.,.,.,.
CC(C)C(=O)N1CCC2(CC1)Oc1ccc(Cl)cc1C(=O)C21CC(c2ccc(Cl)cc2)=NO1 (configuration not stated),0,6,-8,-1,8,-1,103,0,121,0
CCCS(=O)(=O)c1nc(S(=O)(=O)c2ccc(C)cc2)c(NCc2ccco2)s1,10*,.,-10,-3,10,1,98,0,87,0
Cc1ccc(SCC(=O)N(Cc2nc(-c3ccccc3)no2)C(C)C)cc1,1.5*,-10,-5,1,7,-15,99,0,106,0
O=C(NOCc1ccccc1)c1coc(-c2ccccc2)n1,1.4*,-2,-5,0,5,.,92,0,96,0
CCN(CC)CCCNc1cc2n(c(=O)n1)CCc1cc(OC)c(OC)cc1-2,0,.,-3,-1,15,-5,.,.,.,.
Cc1ccc2c(c1)S/C(=C\c1cccc[n+]1C)N2CCO,0,.,-9,-1,0,-19,.,.,.,.
Cc1cccc(C(=O)NNC(=S)NC(=O)c2ccccc2)c1,0,7,-4,-5,5,1,.,.,.,.
COc1ccc2cc3cc(C(=O)N4CCN(Cc5ccc6c(c5)OCO6)CC4)oc3nc2c1,0.6*,-9,-4,-1,0,-8,97,0,100,0
CN1C/C(=C\c2ccc(N3CCOCC3)cc2)C(=O)/C(=C/c2ccc(N3CCOCC3)cc2)C1,0.8*,.,-10,-3,-7,10,99,0,114,0
Cc1cccc(CN2CCN(C3CN(Cc4cn(Cc5ccc(F)cc5)nn4)S(=O)(=O)C3)CC2)c1 (configuration not stated),.,.,-4,.,.,.,.,.,.,.
SMILES,Efflux pump mplx,H9c2 TAG inh,GalR3 antagonist,MC4R ag barr,MC4R antagonist,Calb FLC,Cmpd fluor yeast,CaMdr1 efflux inh,Cdr2 pump inh,Cdr1 pump inh
CCOC(=O)c1cnc(SC)nc1Oc1cccc(NC(=O)c2ccc(Cl)cc2)c1,1.5*,9,-4,-2,2,-2,105,0,116,1
O=C(CN1CCCCCC1)NC(c1ccccc1)c1ccccc1,0,.,-4,0,1,-6,.,.,.,.
CN1CCN(C(=O)/C=C/c2ccc([N+](=O)[O-])cc2)CC1,12*,.,-1,-1,-1,13,98,0,89,0
O=C(C[n+]1ccccc1)c1ccc(-c2ccccc2)cc1,0,14,-4,4,-9,21,.,.,.,.
COc1ccc(C(=O)Nc2c(F)c(F)c(F)c(F)c2F)cc1OC,.,.,-6,.,.,.,.,.,.,.
CC(=O)c1ccc(NS(=O)(=O)Cc2ccc(Cl)cc2)cc1,0.8*,.,-6,-2,14,-18,103,0,101,0
CC(C)n1c(N2CCN(C(=O)c3cccs3)CC2)nc2ccccc21,0,4,-3,0,5,9,.,.,.,.
Cc1ccc(CN2C(=O)C(Cc3ccccc3)Nc3ncnc(N4CCN(c5ccccc5)CC4)c32)cc1 (configuration not stated),1.1*,-10,2,-6,-1,51,96,0,110,0
O=C1CCCN1CCCNc1ccc2nnc(CCC(=O)N3CCN(c4ccccc4)CC3)n2n1,1.3*,.,1,-1,16,-19,99,0,90,0
Cc1ccc(O)c(C(=O)c2cnc3c(c2)CN(CCC(C)C)C(=O)N3)c1,0.6*,37,-3,2,-1,4,107,0,104,0
O=C(N/C(=C\c1cccs1)C(=O)N1CCOCC1)c1ccco1,0,.,2,-3,-2,1,.,.,.,.
C[C@H](NC(=O)c1ncn2c1C(=O)NC[C@H]2C)C(=O)OC(C)(C)C,.,15,-3,-1,-4,.,.,.,.,.
